Measurements published in ChEMBL document CHEMBL4513216, “Probing the Open Global Health Chemical Diversity Library for Multistage-Active Starting Points for Next-Generation Antimalarials” (ACS Infect Dis, 2020).

Test: Toxicity liver stage against HepG2, at 10uM
Format: cell-based
Design: test concentration 10 uM, cell line HepG2-A16-CD81EGFP
Conditions: human, HepG2-A16-CD81EGFP cells; read-out: INHIBITION
Procedure, shortened: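 Uninfected HepG2-A16-CD81EGFP cells, 3 × 10^3 per well, 1536-well, plated on prespotted compound at 10 μM final, parasite-free screening media added to match infected plates; puromycin 10 μM positive, DMSO 0.5% negative; run in parallel with 48 h PbLuc assay at 37 °C, 5% CO2; viability by CellTiter-Glo luminescence, normalized to controls.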

Row | SMILES | cytotoxicity at 10 µM
1 | COc1ccc(F)c(-c2ncccc2NC(=O)C(C)C)c1 | 5.69%
2 | CC(C)NC(=O)CN(C)C(=O)c1csc(Cc2ccccc2F)n1 | 3.24%
3 | CC(C)(C)CC1CCCN1Cc1nc(-c2ccco2)no1 (stereo not drawn) | 4.11%
4 | CCN(CC)C(=O)Cn1cc(-c2nc(C(C)C)no2)nn1 | 2.28%
5 | COc1ccc(C(C)Nc2nc3c(C)nn(C)c3c(=O)n2C)cc1 (stereo not drawn) | 1.89%
6 | CC(C)Oc1cc(N2CCCC(O)C2)nc(N)n1 (stereo not drawn) | -0.796%
7 | Fc1ccc(-c2nnc(CN3CCOC(Cn4cncn4)C3)o2)cc1 (stereo not drawn) | -5.97%
8 | CNC(=O)CSc1nc2c(cnn2Cc2ccc(F)cc2)c(=O)[nH]1 | -16%
9 | CN(C)c1ccc(NC(=O)NCc2ccccn2)cn1 | -3.34%
10 | Cc1noc(NCc2cn(C)nc2-c2cccnc2)n1 | 6.87%
11 | CN(Cc1ccoc1)C(=O)CN1C(=O)OC(C)(C)C1=O | -128%
12 | CCc1nc(CN2CCCN(C(=O)CCSC)CC2)cs1 | -5.41%
13 | NCCc1n[nH]c(=O)n1-c1cccc(Cl)c1Cl | -2.38%
14 | COc1ccc(C(CNC(=O)NCc2csc(C)n2)N(C)C)cc1 (stereo not drawn) | -5.59%
15 | Cc1ccc(C(=O)N2CCC3(CC2)COC(COc2cccnc2)C3)o1 (stereo not drawn) | -3.16%
16 | Cc1nnc(CN2CCC(Oc3ccc(F)cc3)CC2)o1 | -11.8%
17 | N#CCCCn1cnc2c(F)cc(Br)cc2c1=O | 4.29%
18 | Cc1cc(C)n(C2CCCN(C(=O)CCNc3ncccn3)C2)n1 (stereo not drawn) | -2.53%
19 | O=C(Cc1cn2ccccc2n1)N1CCCC(n2cccn2)C1 (stereo not drawn) | -5.16%
20 | CNc1ccc(CC2CCCN(C(=O)c3c(C)noc3C)C2)nn1 (stereo not drawn) | -5%
21 | NC(=O)Cn1cc(NC(=O)N2CCCC2)cn1 | -8.67%
22 | COC(=O)Nc1nc2c(s1)CN(C(=O)NCc1cccs1)CC2 | 3.89%
23 | Cc1ccc(CCC(=O)N2CCOCC2)cc1Cl | 12.3%

Row | SMILES | cytotoxicity at 10 µM
24 | CCC(C)(NCC(=O)OC)c1nc(C)cs1 (stereo not drawn) | -3.94%
25 | CC(=O)N1CCC(NC(=O)NCCCc2cn[nH]c2C)CC1 | -4.2%
26 | Cc1csc(CCNc2ccc(C#N)cn2)n1 | 0.738%
27 | Cc1nn(C)c(C)c1C1CCCN1Cc1ccc(C(N)=O)cc1 (stereo not drawn) | -1.01%
28 | Cc1nccc(-c2ccccc2)c1C(=O)N1CC[C@](C)(O)C(C)(C)C1 | -3.45%
29 | Cc1ccncc1-n1cc(CCO)cn1 | -2.51%
30 | N#Cc1ccccc1OCCN1CCn2c(nnc2C2CC2)C1 | 2.94%
31 | CCc1n[nH]c(C2CN(C(=O)c3cscn3)CCO2)n1 (stereo not drawn) | 5.08%
32 | Cc1nn(C)cc1NC(=O)CC1CCN(C(=O)Cc2ccccc2)CC1 | 1.96%
33 | Cc1occc1CNC(=O)C1CCN(C(=O)OC(C)(C)C)C1 (stereo not drawn) | 3.67%
34 | CC(CNC(=O)N1CCSCC1)Cc1cccs1 (stereo not drawn) | -8.63%
35 | O=C(c1ccccn1)N1C[C@H]2CC[C@@H](C1)N(C(=O)c1ccsc1)C2 | 3.88%
36 | CCc1ccc(CN2CCc3ncnc(N4CCOCC4)c3CC2)o1 | -2.05%
37 | CCOC(CC)C(=O)NCc1ccnc(Oc2ccc(F)cc2)c1 (stereo not drawn) | -1.43%
38 | COc1cc(CN[C@@H]2COC[C@H]2Cc2cc(C)no2)cc(OC)c1 | 0.975%
39 | CN(C)S(=O)(=O)NCC1CCN(Cc2ccccc2F)CC1 | -0.768%
40 | CC(NC(=O)CCOc1ccccc1Cl)c1nnc2n1CCC2 (stereo not drawn) | -6.46%
41 | CCCc1cnc(C)nc1N1CCC(F)(F)CC1 | 7.46%
42 | O=C(CNc1ccc(OC2CCOC2)cc1)NCc1ccc(F)cc1 (stereo not drawn) | 3.4%
43 | OC(CN1CCC(c2ccn[nH]2)CC1)c1ccc(F)cc1 (stereo not drawn) | -28.9%
44 | Cc1ccc(NC(=O)c2ncc(C(N)=O)cc2Cl)cc1F | -3.53%
45 | NCCc1n[nH]c(=O)n1-c1cccc2ccccc12 | 3.96%
46 | Cc1oc(C(=O)O)cc1S(=O)(=O)Nc1ccc(Br)cc1Cl | -5.09%

Row | SMILES | cytotoxicity at 10 µM
47 | O=C(NCCCO)Nc1cccc(Cl)c1F | 2.79%
48 | Cc1cccc(N2CCOCC3(C2)CN(c2ccoc2)C(=O)CO3)n1 (stereo not drawn) | 4.39%
49 | Cc1nc(CN2CCC3(C2)CN(C(=O)c2conc2C)C3)cs1 | -105%
50 | COc1ccc(NC(=O)C2OC(c3cccs3)=NN2C(C)=O)cc1OC (stereo not drawn) | -2.19%
51 | CS(=O)(=O)N1CC(c2nc(N)ncc2-c2ccc(F)cc2)C1 | -3.49%
52 | COCCc1noc(-c2cc(Cl)c3c(c2)OCCCO3)n1 | 3.61%
53 | CN(C)c1nc2c(c(N3CCc4c(c(CO)nn4C)C3)n1)CCNC2 | -5.72%
54 | CC(=O)c1cccc(OCCCC(=O)N(C)Cc2cnn(C)c2)c1 | -3.05%
55 | CN(C)CCN1CCOCC2(CCN(Cc3ccc[nH]3)CC2)C1 | 0.626%
56 | CC(O)CN1CCN(Cc2cccc(C(=O)N(C)C)c2)CC1 (stereo not drawn) | -3.93%
57 | CC(C)N(C)CC(=O)NCC(O)c1cc2ccccc2s1 (stereo not drawn) | -3.91%
58 | Cc1cn2c(CN(C)C(=O)c3nccnc3N)c(C)nc2s1 | -4.12%
59 | O=C(c1ccncc1Cl)N1CCN(Cc2ccco2)C(CCO)C1 (stereo not drawn) | -9.84%
60 | CS(=O)(=O)N1CCC2(CC1)COC(COc1ccccn1)C2 (stereo not drawn) | 5.63%
61 | C[C@H]1C[C@@H]2CCN(Cc3nccs3)C[C@H]2O1 | -3%
62 | O=C(Cn1nnc(-c2ccc(F)cc2)n1)N1CCOCC(O)C1 (stereo not drawn) | 10.9%
63 | CC(C)C(C)NC(=O)Nc1cccc(OCC#N)c1 (stereo not drawn) | -1.13%
64 | O=C(c1cc2c(F)cccc2[nH]1)N1CCCCC1Cn1cccn1 (stereo not drawn) | -7.95%
65 | CN(Cc1ccccn1)c1nccc(N2CCN[C@H]3CS(=O)(=O)C[C@H]32)n1 | 10.5%
66 | CC(=O)N1CCOC2(CCN(C(=O)C3CC3)CC2)C1 | -106%
67 | CC(C)=CCN1CCN(Cc2nc3ccccc3[nH]2)[C@H]2CS(=O)(=O)C[C@H]21 | -132%
68 | COCCc1noc(CN2CCCC2Cn2cc(C)cn2)n1 (stereo not drawn) | -3.32%
69 | Cc1ccc(Oc2ncccc2C(=O)N(C)CC2OCCO2)c(C)c1 | 3.54%

Row | SMILES | cytotoxicity at 10 µM
70 | O=S1(=O)C[C@@H]2[C@H](C1)N(Cc1cccc(O)c1)CCN2CC1CC1 | 1.79%
71 | CS(=O)(=O)CCN(CCc1cccc(F)c1)C1CC1 | 11.4%
72 | O=C(Cc1ccccn1)N1CCc2nc(-c3cnccn3)nc(O)c2C1 | 2.83%
73 | CC(C)(C)n1cc(C2=CCN(CCNC(N)=O)CC2)cn1 | -3.51%
74 | CC(C)(C)C(=O)NCCc1cc2nc(-c3ccncc3)ccn2n1 | 6.66%
75 | CC(c1ccccc1Cl)N1CCN(C(=O)c2ccc(=O)[nH]c2)CC1 (stereo not drawn) | -7.85%
76 | CN1CCCC(c2n[nH]c3ncccc23)C1 (stereo not drawn) | -3.35%
77 | Cc1ccccc1CN(C)CC(O)COCc1ccccc1Cl (stereo not drawn) | 8.49%
78 | CCOC(=O)NCCC(O)c1ccoc1 (stereo not drawn) | -10.5%
79 | Cc1cc(NC(=O)N(C)C2CCN(c3ccccc3F)C2=O)n(C)n1 (stereo not drawn) | -7.52%
80 | CN1C(=O)[C@@H]2CC[C@H]1CN(C(=O)c1nnc3n1CCCCC3)C2 | -6.34%
81 | CC(C)NC(=O)N1CCN(S(=O)(=O)C2CC2)CC2(CNC(=O)C2)C1 (stereo not drawn) | 1%
82 | CCCc1nc(CN(CC)Cc2ccc(S(C)(=O)=O)cc2)no1 | -16.9%
83 | CCc1noc(-c2cccc(C(=O)O)c2)n1 | -8.24%
84 | CCOc1cc(CNc2nnn(C)n2)ccc1OCc1ccc(Cl)cc1 | 6.04%
85 | Cc1cccc(=O)n1CCC(=O)N1CC[C@](C)(O)[C@H](C)C1 | 2.81%
86 | COc1cc(C2(C(=O)NCCn3ccnc3)CCCC2)ccc1C | 8%
87 | COc1ccc(C(C(=O)O)N(C)Cc2ccon2)cc1Cl (stereo not drawn) | -5.02%
88 | CCn1c(SCC(=O)N2CCCC2)nc2cc(C)[nH]c2c1=O | 7.44%
89 | CC(C)(NCc1cccc(O)c1)c1ccc2c(c1)OCO2 | 5.12%
90 | COc1ccc(CC2CN(Cc3cncn3C)CCO2)cc1 (stereo not drawn) | 0.328%
91 | O=C(N[C@@H]1CN(CC2CC2)[C@@H]2CCCO[C@@H]21)c1cscn1 | -109%
92 | COc1ccc(C)cc1-n1cnnc1C1CCOCC1 | 11.2%

Row | SMILES | cytotoxicity at 10 µM
93 | COCc1nc(N(C)C)ncc1C(=O)Nc1ccc(Cl)cc1 | 0.474%
94 | Cc1c(Cl)cccc1OCC(=O)NC1(C#N)CCSC1 (stereo not drawn) | 37.8%
95 | CN(Cc1nc(N2CCCC2)ncc1-c1ccncc1)C(=O)C(C)(C)C | 6.58%
96 | CC(C)N1CCc2onc(Cn3cccc3)c2C1 | 7.55%
97 | O=C(NCc1nccn1CCc1ccccc1)NCC1CCC1 | 4.7%
98 | COCCn1cc2c(n1)C(CNC(=O)c1cc(C)[nH]c1C)OCC2 (stereo not drawn) | 8.81%
99 | O=C(c1cccnc1)N1CCN(CC2CC2)c2ncccc2C1 | 2%
100 | COc1ccc(C[C@H]2CNCC[C@@H]2OCC2CC2)cc1 | -1.24%
101 | Cc1cccc(NC(=O)N2CCCn3cnc(CN4CCCC4)c3C2)c1 | -12.2%
102 | CCO[C@@H]1CN(Cc2scnc2C)[C@@H]2CCCO[C@@H]21 | -151%
103 | Cc1c[nH]c(C(=O)N2CCC(c3nnc(CN(C)CCO)n3C)CC2)c1 | -3.52%
104 | COc1ccc2[nH]nc(CN3CCN(Cc4cccc(F)c4)CC3)c2c1 | -8.14%
105 | Cc1noc(C)c1C(=O)N1CCCN(C)c2ccc(Cl)cc21 | 4.61%
106 | Cc1cc(O)cc(=O)n1CCCC(=O)Nc1n[nH]c2ccccc12 | -10.6%
107 | CC(NCc1ccc(F)cc1)c1ccc(S(C)(=O)=O)cc1 (stereo not drawn) | 12.6%
108 | CN(C)C(C(=O)N1CC(Oc2ccccc2F)C1)c1ccccc1F (stereo not drawn) | -0.598%
109 | CCc1[nH]c2c(CNC(=O)C3CNC(=O)C3)cc(C)cc2c1C (stereo not drawn) | 2.75%
110 | CCn1cc(NC(=O)C2CCN(Cc3nc(C)c(C)o3)CC2)cn1 | 5.3%
111 | O=C(COc1coc(CN2CCOCC2)cc1=O)c1ccc(Cl)cc1 | -10.6%
112 | O=C(CCCc1ccccn1)N1CCCC(n2cccn2)C1 (stereo not drawn) | -10.7%
113 | COC(=O)c1ccc(CN[C@@H]2COC[C@H]2Cc2cc(C)no2)cc1 | -23%
